In ChEMBL document CHEMBL3856257, “Benzo[b]thiophene-2-carboxamide derivatives as potent urotensin-II receptor antagonists” (Bioorg Med Chem Lett, 2016):

Target: T1, Urotensin-2 receptor (Homo sapiens, UniProt Q9UKP6)
T1 sequence (Q9UKP6 whole entry): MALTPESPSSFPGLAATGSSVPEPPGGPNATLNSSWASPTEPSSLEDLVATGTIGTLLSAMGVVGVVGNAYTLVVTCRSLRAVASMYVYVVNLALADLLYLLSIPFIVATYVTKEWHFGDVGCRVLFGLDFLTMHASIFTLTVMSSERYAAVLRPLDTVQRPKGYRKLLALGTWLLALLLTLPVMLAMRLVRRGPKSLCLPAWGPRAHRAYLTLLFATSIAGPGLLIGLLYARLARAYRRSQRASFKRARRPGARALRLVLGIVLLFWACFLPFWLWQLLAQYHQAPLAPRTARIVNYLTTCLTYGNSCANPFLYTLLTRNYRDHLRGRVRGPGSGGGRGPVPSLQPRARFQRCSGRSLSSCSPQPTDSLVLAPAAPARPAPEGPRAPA
Assay: Displacement of europium-labeled urotensin-2 from human recombinant urotensin-2 receptor expressed in HEK293 cell membranes after 90 mins by filtration based time resolved fluorometric assay
Settings: not given
How it was run: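 Competitive binding against Eu-labeled U-II on membranes of HEK293 cells expressing human UT receptor, read by time-resolved fluorometry. IC50 values are means of at least two measurements.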

Compound | IC50 [nM]
O=C(NC1CCN(Cc2ccc(OC3CCNCC3)c(Br)c2)CC1)c1cc2cc(Cl)ccc2s1 | 51
N#Cc1ccc2cc(C(=O)NC3CCN(Cc4ccc(OC5CCNCC5)c(Br)c4)CC3)sc2c1 | 80
O=C(NC1CCN(Cc2ccc(OC3CCNCC3)c(Br)c2)CC1)c1cc2ccc(-c3ccc(Cl)cc3)cc2s1 | 140
COc1ccccc1-c1ccc2cc(C(=O)NC3CCN(Cc4ccc(OC5CCNCC5)c(Br)c4)CC3)sc2c1 | 560
O=C(NC1CCN(Cc2ccc(OC3CCNCC3)c(Br)c2)CC1)c1cnccn1 | 610
O=C(NC1CCN(Cc2ccc(OC3CCNCC3)c(Br)c2)CC1)c1cc2cc(F)ccc2s1 | 53
O=C(NC1CCN(Cc2ccc(OC3CCNCC3)c(Br)c2)CC1)c1cc2ccccc2s1 | 63
O=C(NC1CCN(Cc2ccc(OC3CCNCC3)c(Br)c2)CC1)c1cscn1 | 970
O=C(NC1CCN(Cc2ccc(OC3CCNCC3)c(Br)c2)CC1)c1cc2cc(-c3ccccc3)ccc2s1 | 310
Cc1ccc2sc(C(=O)NC3CCN(Cc4ccc(OC5CCNCC5)c(Br)c4)CC3)cc2c1 | 74
COc1ccc(-c2ccc3cc(C(=O)NC4CCN(Cc5ccc(OC6CCNCC6)c(Br)c5)CC4)sc3c2)cc1 | 49
O=C(NC1CCN(Cc2ccc(OC3CCNCC3)c(Br)c2)CC1)c1ccno1 | 340
O=C(NC1CCN(Cc2ccc(OC3CCNCC3)c(Br)c2)CC1)c1cc2cc([N+](=O)[O-])ccc2s1 | 49
N#Cc1ccc2sc(C(=O)NC3CCN(Cc4ccc(OC5CCNCC5)c(Br)c4)CC3)cc2c1 | 25
O=C(NC1CCN(Cc2ccc(OC3CCNCC3)c(Br)c2)CC1)c1cc2ccc(-c3ccc(F)cc3)cc2s1 | 74
O=C(NC1CCN(Cc2ccc(OC3CCNCC3)c(Br)c2)CC1)c1cc2ccc(-c3ccccc3)cc2s1 | 90
CCc1ccc2sc(C(=O)NC3CCN(Cc4ccc(OC5CCNCC5)c(Br)c4)CC3)cc2c1 | 180

The next lines start with the values.

IC50 [nM] | Compound
140 | Cc1ccc(-c2ccc3cc(C(=O)NC4CCN(Cc5ccc(OC6CCNCC6)c(Br)c5)CC4)sc3c2)cc1
100 | O=C(NC1CCN(Cc2ccc(OC3CCNCC3)c(Br)c2)CC1)c1cc2cc(C(F)(F)F)ccc2s1
86 | O=C(NC1CCN(Cc2ccc(OC3CCNCC3)c(Br)c2)CC1)c1cc2cc(Br)ccc2s1
770 | O=C(NC1CCN(Cc2ccc(OC3CCNCC3)c(Br)c2)CC1)c1ccco1
100 | COc1ccc2sc(C(=O)NC3CCN(Cc4ccc(OC5CCNCC5)c(Br)c4)CC3)cc2c1
120 | O=C(NC1CCN(Cc2ccc(OC3CCNCC3)c(Br)c2)CC1)c1ccccn1
130 | O=C(NC1CCN(Cc2ccc(OC3CCNCC3)c(Br)c2)CC1)c1cccs1
87 | COc1cccc(-c2ccc3cc(C(=O)NC4CCN(Cc5ccc(OC6CCNCC6)c(Br)c5)CC4)sc3c2)c1

Target: CYP3A4 (Homo sapiens, UniProt P08684)
Assay: Inhibition of CYP3A4 (unknown origin) at 10 uM
Format: ADME
Settings: not given

CYP3A4, sequence (P08684 whole entry): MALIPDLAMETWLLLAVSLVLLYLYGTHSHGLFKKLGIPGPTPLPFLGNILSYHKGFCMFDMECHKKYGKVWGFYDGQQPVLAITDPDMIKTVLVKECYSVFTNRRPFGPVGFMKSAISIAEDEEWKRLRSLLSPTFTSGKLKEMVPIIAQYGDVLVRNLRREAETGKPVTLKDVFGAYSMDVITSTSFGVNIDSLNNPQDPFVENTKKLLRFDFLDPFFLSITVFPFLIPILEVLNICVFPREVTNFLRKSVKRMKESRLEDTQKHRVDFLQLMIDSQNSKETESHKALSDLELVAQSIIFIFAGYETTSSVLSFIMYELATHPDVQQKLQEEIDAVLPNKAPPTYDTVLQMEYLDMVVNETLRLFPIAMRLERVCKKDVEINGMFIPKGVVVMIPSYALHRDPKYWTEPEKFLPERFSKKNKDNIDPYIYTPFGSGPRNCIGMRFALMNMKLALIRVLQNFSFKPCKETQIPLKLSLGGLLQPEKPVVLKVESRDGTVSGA

inhibition at 10 µM [%] | Compound
75 | N#Cc1ccc2sc(C(=O)NC3CCN(Cc4ccc(OC5CCNCC5)c(Br)c4)CC3)cc2c1

Target: CYP2D6 (Homo sapiens, UniProt P10635)
Assay: Inhibition of CYP2D6 (unknown origin) at 10 uM
Format: ADME
Settings: not given

CYP2D6, sequence (P10635 whole entry): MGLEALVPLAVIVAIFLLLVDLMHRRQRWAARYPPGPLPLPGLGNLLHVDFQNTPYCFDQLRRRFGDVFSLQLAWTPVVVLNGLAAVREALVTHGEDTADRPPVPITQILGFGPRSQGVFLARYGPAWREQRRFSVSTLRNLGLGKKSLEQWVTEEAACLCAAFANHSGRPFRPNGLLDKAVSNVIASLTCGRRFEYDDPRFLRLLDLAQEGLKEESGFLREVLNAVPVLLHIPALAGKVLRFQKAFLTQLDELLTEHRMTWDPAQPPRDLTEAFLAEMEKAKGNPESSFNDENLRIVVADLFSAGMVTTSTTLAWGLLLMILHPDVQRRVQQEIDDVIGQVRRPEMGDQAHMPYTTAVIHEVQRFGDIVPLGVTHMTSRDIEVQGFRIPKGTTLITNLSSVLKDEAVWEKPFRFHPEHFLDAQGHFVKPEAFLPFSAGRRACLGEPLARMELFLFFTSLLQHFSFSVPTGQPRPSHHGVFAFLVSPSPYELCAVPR

inhibition at 10 µM [%] | Compound
55 | N#Cc1ccc2sc(C(=O)NC3CCN(Cc4ccc(OC5CCNCC5)c(Br)c4)CC3)cc2c1

System: not listed separately
Assay: Metabolic stability in human liver microsomes after 30 mins
Format: ADME
Settings: read-out: Stability

remaining at 0.5 h [%] | Compound
85 | N#Cc1ccc2sc(C(=O)NC3CCN(Cc4ccc(OC5CCNCC5)c(Br)c4)CC3)cc2c1

System: not listed separately
Assay: Metabolic stability in rat liver microsomes after 30 mins
Format: ADME
Settings: read-out: Stability

remaining at 0.5 h [%] | Compound
74 | N#Cc1ccc2sc(C(=O)NC3CCN(Cc4ccc(OC5CCNCC5)c(Br)c4)CC3)cc2c1
